How the values were obtained:
Saccharomyces cerevisiae = assay: Antifungal activity against Saccharomyces cerevisiae ATCC 9763 at 12.5 mg/ml after 72 hrs by agar diffusion test; type: functional; details: ATCC 9763, 72 h, read-out: DIZ
Outline: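 Agar diffusion: yeasts grown on yeast peptone dextrose agar and fungi on potato dextrose agar. Wells are filled with […] of compound solution in DMSO at various concentrations, and the clear-zone diameter is measured. Bracketed values give the lowest concentration (mg/ml) that produces a zone >11 mm. A first screen is run at 50 mg/ml.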

Candida tropicalis = assay: Antifungal activity against Candida tropicalis ATCC 20336 at 25 mg/ml after 72 hrs by agar diffusion test; type: functional; details: ATCC 20336, 72 h, read-out: DIZ
Outline: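 Yeast grown on yeast peptone dextrose agar; wells cut in the seeded agar are filled with compound solution in DMSO. Read-out is the diameter of the clear inhibition zone.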

Row | SMILES | zone of inhibition at 12500 µg/mL (Saccharomyces cerevisiae) | zone of inhibition at 25000 µg/mL (Candida tropicalis)
1 | CCC(C)n1ncn(-c2ccc(N3CCN(c4ccc(OCC5COC(Cn6cncn6)(c6ccc(Cl)cc6Cl)O5)cc4)CC3)cc2)c1=O (configuration not stated) [ITRACONAZOLE] | 30 mm | –
2 | OC(Cn1cncn1)(Cn1cncn1)c1ccc(F)cc1F [FLUCONAZOLE] | – | 35 mm

From ChEMBL document CHEMBL1932986, “Synthesis and in vitro antimycobacterial activity of compounds derived from (R)- and (S)-2-amino-1-butanol - The crucial role of the configuration” (Eur J Med Chem, 2012)
